Data published in PMC10270725 (Journal of medicinal chemistry, 2023).

Columns and labels:
[1] = test system: TEAD transcription (pan-TEAD response element luciferase reporter) in NCI-H226 cells; experiment: TEAD gene reporter; format: cell-based
Summary of the method: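 NCI-H226 cells (RPMI1640, 10% FBS, 1% penicillin/streptomycin) were transduced with TEAD luciferase reporter lentivirus plus 8 μg/mL polybrene and puromycin-selected from day 3. Reporter cells were seeded at 1000 cells/well in 384-well plates and dosed with test compound for 3 days. One-Glo luciferase signal was normalized to CellTiter-Glo viability.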

[2] = biological target: His-TEAD1-YBD recombinant protein (Homo sapiens, UniProt P28347); experiment: TEAD1 TR-FRET biochemical assay; format: binding; settings: fixed time point 5 h
Summary of the method: (§1)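 100 nM His-TEAD-YBD was pretreated with test compound for 5 h. Then 800 nM FAM-labeled tracer built from a reversible pan-TEAD inhibitor was added, with anti-6His Tb cryptate antibody (50 ng/mL final). TR-FRET was read at 490/520 nm. IC50 is mean ± SEM of two experiments, each with three biological replicates.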

[3] = biological target: His-TEAD2-YBD recombinant protein (Homo sapiens, UniProt Q15562); experiment: TEAD2 TR-FRET biochemical assay; format: binding; settings: fixed time point 5 h
Summary of the method: as §1

[4] = biological target: His-TEAD3-YBD recombinant protein (Homo sapiens, UniProt Q99594); experiment: TEAD3 TR-FRET biochemical assay; format: binding; settings: fixed time point 5 h
Summary of the method: as §1

[5] = biological target: His-TEAD4-YBD recombinant protein (Homo sapiens, UniProt Q15561); experiment: TEAD4 TR-FRET biochemical assay; format: binding; settings: fixed time point 5 h
Summary of the method: as §1

[6] = test system: NF2-sufficient NCI-H28 mesothelioma cells; experiment: Proliferation assay in NCI-H28 cells; format: cell-based
[7] = biological target: recombinant TEAD1-YBD protein (Homo sapiens, UniProt P28347); experiment: Intact mass spectrometry analysis of covalent labeling; format: binding; settings: 10-fold molar excess of compound, 1 h at rt
Summary of the method: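 TEAD1-YBD (residues 209−424, N-terminal 6×His) was expressed in Rosetta(DE3) pLysS and purified on cobalt resin, then by gel filtration. Protein was incubated with DMSO or test compound for 1 h at rt. It was desalted 4 min in 0.2 M acetic acid on a POROS 50R2 column and eluted with a 1-min 0–100% acetonitrile gradient in 0.2 M acetic acid. Analysis was electrospray (4.5 kV) ion-trap MS.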

Chain of His-TEAD1-YBD recombinant protein (P28347 209-424): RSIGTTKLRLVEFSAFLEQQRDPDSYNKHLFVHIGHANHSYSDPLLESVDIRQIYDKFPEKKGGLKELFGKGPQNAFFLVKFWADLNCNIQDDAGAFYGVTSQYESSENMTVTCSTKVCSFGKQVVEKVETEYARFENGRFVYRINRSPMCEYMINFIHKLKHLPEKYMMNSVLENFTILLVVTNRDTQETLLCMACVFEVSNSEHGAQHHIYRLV
Chain of His-TEAD4-YBD recombinant protein (Q15561 217-434 limits assumed): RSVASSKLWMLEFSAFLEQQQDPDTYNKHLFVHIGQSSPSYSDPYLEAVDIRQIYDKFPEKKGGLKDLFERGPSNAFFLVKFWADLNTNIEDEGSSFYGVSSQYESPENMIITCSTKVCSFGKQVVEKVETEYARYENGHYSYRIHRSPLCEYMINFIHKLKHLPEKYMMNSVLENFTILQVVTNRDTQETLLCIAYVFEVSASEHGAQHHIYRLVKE
Chain of His-TEAD2-YBD recombinant protein (Q15562 217-447 limits assumed): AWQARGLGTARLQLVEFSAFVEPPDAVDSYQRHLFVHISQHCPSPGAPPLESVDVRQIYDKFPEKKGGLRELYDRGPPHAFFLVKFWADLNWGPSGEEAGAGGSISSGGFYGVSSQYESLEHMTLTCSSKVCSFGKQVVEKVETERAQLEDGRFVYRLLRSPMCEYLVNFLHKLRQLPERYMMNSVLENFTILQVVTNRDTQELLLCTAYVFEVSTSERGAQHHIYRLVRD
Chain of His-TEAD3-YBD recombinant protein (Q99594 219-435 limits assumed): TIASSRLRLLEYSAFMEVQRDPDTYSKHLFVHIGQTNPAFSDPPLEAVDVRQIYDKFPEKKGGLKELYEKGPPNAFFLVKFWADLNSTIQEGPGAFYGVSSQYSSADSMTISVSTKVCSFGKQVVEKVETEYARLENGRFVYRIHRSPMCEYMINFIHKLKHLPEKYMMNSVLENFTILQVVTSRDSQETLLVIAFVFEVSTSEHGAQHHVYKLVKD
Chain of recombinant TEAD1-YBD protein (P28347 209-424): as the sequence (P28347 209-424) above

Row | Compound | TEAD1 TR-FRET IC50 [2] | TEAD2 TR-FRET IC50 [3] | TEAD3 TR-FRET IC50 [4] | TEAD4 TR-FRET IC50 [5] | effect on proliferation of NCI-H28 cells [6] | other results
1 | 1-(trans-4-(5-Fluoropyrimidin-2-ylamino)-3-(4-(trifluoromethyl)-benzyloxy)piperidin-1-yl)prop-2-en-1-one [Compound 16] | – | – | – | – | – | IC50 ([1]; read-out: IC50 in the reporter gene assay (TEAD transcription), NCI-H226 reporter cells, 3 day treatment, mean ± SEM): 171 ± 88 nM
2 | C=CC(=O)N1C[C@@H](n2cc(-c3cccnc3)nn2)[C@H](OCc2ccc(C(F)(F)F)cc2)C1 (relative stereo) [Compound 1, 1-(trans-3-(4-(Pyridin-3-yl)-1H-1,2,3-triazol-1-yl)-4-((4-(trifluoromethyl)benzyl)oxy)pyrrolidin-1-yl)prop-2-en-1-one] | low nanomolar | low nanomolar | low nanomolar | low nanomolar | – | EC50 ([1]; Homo sapiens, NCI-H226, 72 h, read-out: EC50 in the TEAD reporter assay): 106 ± 30 nM
3 | C=CC(=O)N1C[C@@H](Nc2ncccn2)[C@H](OCc2ccc(C(F)(F)F)cc2)C1 (relative stereo) [Compound 14, 1-(trans-3-(Pyrimidin-2-ylamino)-4-((4-(trifluoromethyl)benzyl)-oxy)pyrrolidin-1-yl)prop-2-en-1-one] | – | – | – | – | limited effect | –
4 | CN(C)C/C=C/C(=O)N1C[C@@H](n2cc(-c3cccnc3)nn2)[C@H](OCc2ccc(C(F)(F)F)cc2)C1 [Compound 19, (E)-4-(Dimethylamino)-1-((3R,4R)-3-(4-(pyridin-3-yl)-1H-1,2,3-triazol-1-yl)-4-(4-(trifluoromethyl)benzyloxy)pyrrolidin-1-yl)but-2-en-1-one] | inactive | inactive | inactive | inactive | – | IC50 in the reporter gene assay (TEAD transcription) ([1]; NCI-H226 reporter cells, 3 day treatment, mean ± SEM): did not inhibit
5 | C=C(F)C(=O)N1C[C@@H](Nc2ncccn2)[C@H](OCc2ccc(C(F)(F)F)cc2)C1 [Compound 22, 2-Fluoro-1-((3R,4R)-3-(pyrimidin-2-ylamino)-4-((4-(trifluoromethyl)benzyl)oxy)pyrrolidin-1-yl)prop-2-en-1-one] | – | – | – | – | limited effect | covalent complex formation with TEAD1-YBD (intact mass shift) [7]: mass shift consistent with compound 22
